Source: ChEMBL document CHEMBL3045963, “Synthesis of nalidixic acid based hydrazones as novel pesticides” (2010)
Values after ≈ are worked out from the molar mass of the structure shown.

What was measured:
Format in all cases: functional
Fusarium oxysporum = assay: Fungicidal activity against Fusarium oxysporum by poisoned food technique; details: read-out: ED50 (the source's name)
Athelia rolfsii = assay: Fungicidal activity against Athelia rolfsii by poisoned food technique; details: Agroathelia rolfsii; read-out: ED50 (the source's name)
Rhizoctonia solani = assay: Fungicidal activity against Rhizoctonia solani by poisoned food technique; details: read-out: ED50 (the source's name)
Spodoptera litura [1] = assay: Insecticidal activity against third-instar larval stage of prestarved Spodoptera litura in castor leaf assessed as mortality at 0.1% treated for 2 secs before larval infestation measured after 24 hr by feeding method
In short: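 Castor leaf is dipped 2 s in 0.1% compound solution, air-dried, and placed on moist filter paper in 9 cm Petri plates. Larvae starved 4 h beforehand are released singly, one per plate. Thirty replicates per treatment, solvent control. Mortality is scored after 24 h.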

Callosobruchus maculatus = assay: Insecticidal activity against adult Callosobruchus maculatus assessed as mortality at 0.1% at 27 +/-1 degC after 24 hr by contact based film residue method
In short: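 Lab-reared adults, 2-5 days old, exposed to a dry film: 1 mL of 0.1% compound solution in dichloromethane is swirled in a 90 mm Petri plate and dried 3-5 min. Ten adults per plate are held at 27 ± 1 °C and 70% RH. Mortality is scored at 24 h, with no response to touch counted as dead. Triplicates, solvent control, malathion reference.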

Macrophomina phaseolina = assay: Fungicidal activity against Rhizoctonia bataticola by poisoned food technique; details: read-out: ED50 (the source's name)
Alternaria porri = assay: Fungicidal activity against Alternaria porri by poisoned food technique; details: read-out: ED50 (the source's name)
Spodoptera litura [2] = assay: Insecticidal activity against third-instar larval stage of Spodoptera litura assessed as mortality at 0.1% applied topically on the ventral side of the larvae measured after 24 hr by contact method
In short: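 Field-collected larvae are reared in the lab at 27 ± 1 °C and 70% RH. Two microliters of a 0.1% dichloromethane solution is applied to the ventral side. Ten treated larvae are kept per glass bottle and fed fresh castor leaves. Mortality is recorded at 24 h. Triplicate, solvent control.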

Tribolium castaneum = assay: Insecticidal activity against adult Tribolium castaneum (red flour beetle) in compound pre-treated green gram grains assessed as mortality at 20 mg/kg after 48 hr by feeding based residue method; details: in Vigna radiata
In short: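 Green gram grains are treated with compound in dichloromethane (0.6 mg in 5 mL) at 20 mg active ingredient per kg grain (0.002%). Ten adults are released onto 10 g of treated grain in a plastic box. Mortality is recorded after 48 h. Triplicate, solvent-treated control.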

Structure (SMILES)	EC50 (Fusarium oxysporum) [µg/mL]	EC50 (Athelia rolfsii) [µg/mL]	EC50 (Rhizoctonia solani) [µg/mL]	mortality (Spodoptera litura [1]) [%]	mortality (Callosobruchus maculatus) [%]	EC50 (Macrophomina phaseolina) [µg/mL]	EC50 (Alternaria porri) [µg/mL]	mortality (Spodoptera litura [2]) [%]	mortality at 20 mg/kg (Tribolium castaneum) [%]
CCn1cc(C(=O)N/N=C/c2ccc(Cl)cc2)c(=O)c2ccc(C)nc21	119 (≈ 322 µM)	438 (≈ 1190 µM)	308 (≈ 834 µM)	40	10	371 (≈ 1000 µM)	87.2 (≈ 236 µM)		
CCn1cc(C(=O)N/N=C/c2ccccn2)c(=O)c2ccc(C)nc21	79.1 (≈ 236 µM)	198 (≈ 590 µM)	170 (≈ 508 µM)	100	10	372 (≈ 1110 µM)	77.3 (≈ 230 µM)		
CCn1cc(C(=O)N/N=C/c2cccc(C)c2)c(=O)c2ccc(C)nc21	103 (≈ 296 µM)	298 (≈ 854 µM)	301 (≈ 865 µM)	80	60	322 (≈ 924 µM)	66.9 (≈ 192 µM)		
CCn1cc(C(=O)N/N=C/c2ccc(C)cc2)c(=O)c2ccc(C)nc21	195 (≈ 560 µM)	374 (≈ 1070 µM)	372 (≈ 1070 µM)	70	20	378 (≈ 1080 µM)	87.3 (≈ 251 µM)	10	
CCn1cc(C(=O)N/N=C/c2ccc([N+](=O)[O-])cc2)c(=O)c2ccc(C)nc21	125 (≈ 330 µM)	464 (≈ 1220 µM)	226 (≈ 595 µM)	90	10	575 (≈ 1520 µM)	70.1 (≈ 185 µM)	10	
CCn1cc(C(=O)N/N=C/c2cccc(Br)c2)c(=O)c2ccc(C)nc21	209 (≈ 506 µM)	380 (≈ 920 µM)	439 (≈ 1060 µM)	20	20	628 (≈ 1520 µM)	125 (≈ 303 µM)	10	
CCn1cc(C(=O)N/N=C/c2ccc(OC)cc2OC)c(=O)c2ccc(C)nc21	176 (≈ 447 µM)	375 (≈ 950 µM)	188 (≈ 477 µM)	100	12	382 (≈ 969 µM)	131 (≈ 332 µM)	10	
CCn1cc(C(=O)N/N=C/c2ccccc2[N+](=O)[O-])c(=O)c2ccc(C)nc21	169 (≈ 445 µM)	655 (≈ 1730 µM)	329 (≈ 866 µM)	100	60	610 (≈ 1610 µM)	71.3 (≈ 188 µM)	30	20
CCn1cc(C(=O)N/N=C/c2cccc([N+](=O)[O-])c2)c(=O)c2ccc(C)nc21	212 (≈ 559 µM)	287 (≈ 756 µM)	245 (≈ 645 µM)	80	10	272 (≈ 716 µM)	89 (≈ 235 µM)		
CCn1cc(C(=O)N/N=C/c2ccc(F)cc2)c(=O)c2ccc(C)nc21	79.9 (≈ 227 µM)	220 (≈ 624 µM)	234 (≈ 665 µM)	50	10	244 (≈ 692 µM)	64.8 (≈ 184 µM)		
CCn1cc(C(=O)N/N=C/c2ccc(O)c(OC)c2)c(=O)c2ccc(C)nc21	377 (≈ 991 µM)	460 (≈ 1210 µM)	317 (≈ 833 µM)	100	20	528 (≈ 1390 µM)	128 (≈ 337 µM)	20	
CCn1cc(C(=O)NN=C2CCCCC2)c(=O)c2ccc(C)nc21	62.6 (≈ 192 µM)	177 (≈ 543 µM)	166 (≈ 510 µM)	70	0	188 (≈ 577 µM)	34.2 (≈ 105 µM)		15
CCn1cc(C(=O)N/N=C/c2ccc(OC)cc2)c(=O)c2ccc(C)nc21	152 (≈ 416 µM)	320 (≈ 879 µM)	238 (≈ 654 µM)	70	70	301 (≈ 825 µM)	121 (≈ 332 µM)		30
CCn1cc(C(=O)N/N=C/c2ccc(C(C)C)cc2)c(=O)c2ccc(C)nc21	277 (≈ 736 µM)	464 (≈ 1230 µM)	252 (≈ 671 µM)	10	20	453 (≈ 1200 µM)	124 (≈ 331 µM)		
CCn1cc(C(=O)N/N=C/c2c(Cl)cccc2Cl)c(=O)c2ccc(C)nc21	114 (≈ 283 µM)	282 (≈ 701 µM)	298 (≈ 738 µM)	100	30	255 (≈ 633 µM)	87.2 (≈ 216 µM)	10	
CCn1cc(C(=O)N/N=C/c2cccc(Cl)c2)c(=O)c2ccc(C)nc21	132 (≈ 358 µM)	439 (≈ 1190 µM)	394 (≈ 1070 µM)	90	10	504 (≈ 1370 µM)	98.8 (≈ 268 µM)		
CCOc1cc(/C=N/NC(=O)c2cn(CC)c3nc(C)ccc3c2=O)ccc1O	185 (≈ 469 µM)	384 (≈ 974 µM)	356 (≈ 903 µM)	90	22	400 (≈ 1010 µM)	92.1 (≈ 234 µM)	10	
CCn1cc(C(=O)N/N=C/c2ccccc2C)c(=O)c2ccc(C)nc21	129 (≈ 369 µM)	346 (≈ 993 µM)	408 (≈ 1170 µM)	0	10	533 (≈ 1530 µM)	109 (≈ 313 µM)		
CCn1cc(C(=O)N/N=C/c2ccc(Cl)cc2Cl)c(=O)c2ccc(C)nc21	121 (≈ 300 µM)	541 (≈ 1340 µM)	354 (≈ 877 µM)	100	40	495 (≈ 1230 µM)	119 (≈ 296 µM)		
CCCCC(O)(Cn1cncn1)c1ccc(Cl)cc1Cl (configuration not stated) [HEXACONAZOLE]	20.6 (≈ 65.6 µM)	13 (≈ 41.4 µM)	18.3 (≈ 58.2 µM)			4.4 (≈ 14 µM)	25.5 (≈ 81.2 µM)		
CCn1cc(C(=O)N/N=C/c2ccc(OC)c(OC)c2)c(=O)c2ccc(C)nc21	137 (≈ 346 µM)	359 (≈ 909 µM)	172 (≈ 435 µM)	40	10	285 (≈ 722 µM)	102 (≈ 259 µM)		
CCn1cc(C(=O)N/N=C/c2ccc(O)cc2)c(=O)c2ccc(C)nc21	181 (≈ 517 µM)	364 (≈ 1040 µM)	330 (≈ 943 µM)	70	40	308 (≈ 878 µM)	146 (≈ 416 µM)	10	
C/C=C/C=N/NC(=O)c1cn(CC)c2nc(C)ccc2c1=O	95.4 (≈ 320 µM)	204 (≈ 683 µM)	248 (≈ 830 µM)	60	0	324 (≈ 1090 µM)	89.8 (≈ 301 µM)		
CCn1cc(C(=O)N/N=C/c2cc(OC)c(OC)c(OC)c2)c(=O)c2ccc(C)nc21	102 (≈ 241 µM)	186 (≈ 438 µM)	174 (≈ 409 µM)	90	10	201 (≈ 474 µM)	79.4 (≈ 187 µM)	10	
CCn1cc(C(=O)N/N=C/c2ccc(O)cc2O)c(=O)c2ccc(C)nc21	196 (≈ 536 µM)	397 (≈ 1080 µM)	342 (≈ 932 µM)	40	25	650 (≈ 1770 µM)	144 (≈ 392 µM)		
CC1(C)C(C=C(Cl)Cl)C1C(=O)OC(C#N)c1cccc(Oc2ccccc2)c1 (stereo not drawn) [ALPHA-CYPERMETHRIN]				100					
CCn1cc(C(=O)N/N=C/c2cccc(OC)c2)c(=O)c2ccc(C)nc21	63.1 (≈ 173 µM)	242 (≈ 665 µM)	157 (≈ 432 µM)	10	10	210 (≈ 575 µM)	57.6 (≈ 158 µM)		
CCn1cc(C(=O)N/N=C/c2cccc3ccccc23)c(=O)c2ccc(C)nc21	134 (≈ 350 µM)	259 (≈ 674 µM)	226 (≈ 589 µM)	90	0	316 (≈ 821 µM)	115 (≈ 300 µM)	10	
